For 18 compounds, viability, differential viability (reversal) and inhibition results are on record in PubChem BioAssay.

Assay [1] in a line: reduced viability of SK-BR-3 breast cancer cells – cell-based, 24 h, human, pilot screen (AID 572;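 active = viability at or below 10% of carrier control in both of two separate runs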;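 also: compound exposure lasted between 18 and 24 h rather than exactly 24 h; 100% = carrier-treated control wells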). To be noted: SK-BR-3 viability, CellTiter-Glo luminescence, at 10 µM, stronger effect = lower value.
A short description of assay [2]: HUVEC growth inhibition – cell-based, human, primary screen (AID 575;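 active = viability at or below 30% in both replicate assays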;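 also: 100% = median of untreated cell wells with 0.1% DMSO on each plate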). To be noted: HUVEC proliferation, CellTiter-Glo luminescence, 72 h; at 10 µM; stronger effect = lower value. The essentials: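 Timing: 72 h treatment at 37 °C; material: HUVEC primary cells; technique: CellTiter-Glo luminescence measuring cellular ATP; controls: vehicle and MePR control wells; measure: percent of median DMSO-control luminescence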

The nature of assay [3]: H69AR cell proliferation blockers – human, duplicate replicates, primary screen (AID 580;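 active = viability at or under a set limit in both replicates, limit being median viability minus 3 SD, cut at about 48% in these data, passing the limit was not always enough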;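 also: 100% = mean luminescence of untreated wells and 0% = no signal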). To be noted: H69AR lung tumor cells viability, ATP luminescence, 72 h; at 10 µM; stronger effect = lower value.
The nature of assay [4]: MRP1 drug-resistance reversers in H69AR cells – cell-based, doxorubicin co-treatment, pilot screen (AID 601;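 active = viability loss from added drug above about 55%, and viability with drug at most 40%, in both replicates, limit read from the data, passing the limit was not always enough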). To be noted: CellTiter-Glo, 72 h, at 10 µM; for differential viability (reversal): stronger effect = higher value.
A short description of assay [5]: yeast transport mutant growth inhibition pilot in 384-well plates, post-Golgi transport modulator project (AID 636; in the data active = inhibition above about 31%). To be noted: absorbance 615 nm, about 18 h, stronger effect = higher value.
Assay [6] in a line: growth suppression of yeast trafficking mutant, preliminary HTS, modulators of trafficking downstream of Golgi apparatus project, 1536-format plate, OD 615 nm (AID 637). The settings on record: yeast transport mutant growth, absorbance 615 nm, 18 h; stronger effect = higher value.
[7] abbreviates: H69AR cells + 2 uM doxorubicin, measured here: viability with 2 uM doxorubicin, stronger effect = lower value.
Where [8] appears, read: H69AR cells, compound alone cytotoxicity.

Molecules are shown by their SMILES. Calls of active or inactive are those of the source. Rule as the data show it, unless noted: active = inhibition above about 30%; inactive = the rest.

With `COc1ccc(NC(=O)CSc2c(C)nn(-c3nnc(C)c(=O)[nH]3)c2C)cc1`, the viability in assay [1] is 101% (inactive); in assay [2], 98.2% (inactive); in assay [3], 113% (inactive); in assay [4] (setting [7]) it was 95.5%; in assay [4] (setting [8]) it was 113%. For the same compound, the differential viability (reversal) in assay [4] (H69AR cells + 2 uM doxorubicin) is 17% (inactive). Besides, the figures for the inhibition in assay [5] and in assay [6] were -0.41% (inactive) and -6.45% (inactive), respectively.
For the compound `CNC[C@H](O)c1cccc(O)c1`, the viability in assay [1] was 131% (inactive); in assay [2] it was 93.7% (inactive); in assay [3] it was 92.5% (inactive); in assay [4] (setting [7]), 84.8%; in assay [4] (setting [8]), 92.5%. Moreover, the differential viability (reversal) in assay [4] (H69AR cells + 2 uM doxorubicin) is 7.67% (inactive). The inhibition is -1.56% (inactive) in assay [5] and 2.5% (inactive) in assay [6].
Regarding `CCN1CCN(c2nc3c(c(=O)n(C)c(=O)n3C)n2Cc2cccc3ccccc23)CC1`, the viability in assay [1] was 87% (inactive); in assay [2] it was 104% (inactive); in assay [3] it was 87.7% (inactive); in assay [4] (setting [7]), 84.4%; in assay [4] (setting [8]) it was 87.7%. Further, the differential viability (reversal) in assay [4] (H69AR cells + 2 uM doxorubicin) was 3.33% (inactive). Also, the inhibition in assay [5] was -6.58% (inactive); in assay [6], 0.91% (inactive).
Consider `CC(C)NCC(O)COc1ccc(CCOCC2CC2)cc1` (centres undefined), for which the viability in assay [1] is 102% (inactive); in assay [2], 83.3% (inactive); in assay [3], 95.8% (inactive); in assay [4] (setting [7]), 111%; in assay [4] (setting [8]) it was 95.8%. Further, the differential viability (reversal) in assay [4] (H69AR cells + 2 uM doxorubicin) was -14.9% (inactive). Also, the inhibition is -0.91% (inactive) in assay [5] and -5% (inactive) in assay [6].
Regarding `Cc1ccc(C2C(C(=O)c3sc(C)nc3C)=C(O)C(=O)N2CCN(C)C)o1` (centres undefined), the viability is 93% (inactive) in assay [1]; 114% (inactive) in assay [2]; 103% (inactive) in assay [3]; 99.1% in assay [4] (setting [7]); 103% in assay [4] (setting [8]). The differential viability (reversal) in assay [4] (H69AR cells + 2 uM doxorubicin) is 3.58% (inactive). Further, the inhibition was -3.65% (inactive) in assay [5] and 0% (inactive) in assay [6].
`CCCCCC#CCC#CCC#CCC#CCCCC(=O)O`: the viability in assay [1] was 152% (inactive); in assay [2], 66.2% (inactive); in assay [3], 93.6% (inactive); in assay [4] (setting [7]), 93.9%; in assay [4] (setting [8]) it was 93.6%. The differential viability (reversal) in assay [4] (H69AR cells + 2 uM doxorubicin) is -0.29% (inactive). The inhibition in assay [5] is 0.78% (inactive); in assay [6] it was 8.33% (inactive).
Consider `CCc1noc(C)c1C(=O)NCCc1ccc(OC)c(OC)c1`, for which the viability in assay [1] is 87% (inactive); in assay [2], 104% (inactive); in assay [3] it was 104% (inactive); in assay [4] (setting [7]) it was 87%; in assay [4] (setting [8]) it was 104%. Also, in assay [4] (H69AR cells + 2 uM doxorubicin), the differential viability (reversal) is 16.7% (inactive). In addition, the values for the inhibition in assay [5] and in assay [6] were -8.49% (inactive) and 2.58% (inactive), respectively.
Consider `c1ccc(CSc2nnc(-c3cccs3)n2Cc2ccco2)cc1`, for which the viability in assay [1] is 86% (inactive); in assay [2], 90.3% (inactive); in assay [3], 83.2% (inactive); in assay [4] (setting [7]) it was 83.4%; in assay [4] (setting [8]) it was 83.2%. The differential viability (reversal) in assay [4] (H69AR cells + 2 uM doxorubicin) was -0.12% (inactive). Besides, the inhibition in assay [5] is 1.37% (inactive); in assay [6] it was -0.65% (inactive).
With `CCCC(=O)Nc1ccc(C(=O)O)cc1NC(=O)CCC`, the viability in assay [1] was 77% (inactive); in assay [2] it was 97.3% (inactive); in assay [3], 96.3% (inactive); in assay [4] (setting [7]), 119%; in assay [4] (setting [8]), 96.3%. Also, in assay [4] (H69AR cells + 2 uM doxorubicin), the differential viability (reversal) is -23% (inactive). The inhibition in assay [5] is -3.56% (inactive); in assay [6] it was 1.45% (inactive).
`O=C(CSc1nc2ccccc2c(=O)n1Cc1ccco1)NCc1ccccc1`: the viability is 72% (inactive) in assay [1]; 82.6% (inactive) in assay [2]; 89.4% (inactive) in assay [3]; 86.3% in assay [4] (setting [7]); 89.4% in assay [4] (setting [8]). The differential viability (reversal) in assay [4] (H69AR cells + 2 uM doxorubicin) is 3.12% (inactive). In addition, the inhibition was -8.63% (inactive) in assay [5] and 0.73% (inactive) in assay [6].
Regarding `Cc1ccc(Cn2nnc(C(=O)Nc3cccc(C)c3C)c2N)cc1`, the viability in assay [1] is 97% (inactive); in assay [2], 63.1% (inactive); in assay [3], 86.2% (inactive); in assay [4] (setting [7]), 94.1%; in assay [4] (setting [8]), 86.2%. Besides, the differential viability (reversal) in assay [4] (H69AR cells + 2 uM doxorubicin) is -7.94% (inactive). Further, the inhibition in assay [5] was -6.1% (inactive); in assay [6], -2.3% (inactive).
On to `Cc1cccc(-n2ncc3c(NCc4cccs4)ncnc32)c1`, for which the viability in assay [1] was 64% (inactive); in assay [2] it was 61.8% (inactive); in assay [3], 66.1% (inactive); in assay [4] (setting [7]) it was 88.9%; in assay [4] (setting [8]), 66.1%. Moreover, the differential viability (reversal) in assay [4] (H69AR cells + 2 uM doxorubicin) was -22.8% (inactive). Moreover, the inhibition was 26.2% (inactive) in assay [5] and 0.36% (inactive) in assay [6].
For the compound `CCC(C(=O)NC(C)CCc1ccco1)n1nc(C)n2c(cc3occc32)c1=O` (centres undefined), the viability in assay [1] is 129% (inactive); in assay [2] it was 103% (inactive); in assay [3], 83.5% (inactive); in assay [4] (setting [7]), 99.7%; in assay [4] (setting [8]) it was 83.5%. Further, the differential viability (reversal) in assay [4] (H69AR cells + 2 uM doxorubicin) is -16.1% (inactive). For the same compound, the inhibition in assay [5] was -6.3% (inactive); in assay [6] it was -1.64% (inactive).
As for `COc1ccc2c(c1)c(CC(=O)O)c(C)n2C(=O)c1ccc(Cl)cc1`, the viability in assay [1] was 99% (inactive); in assay [2], 69.3% (inactive); in assay [3] it was 95.6% (inactive); in assay [4] (setting [7]), 92.3%; in assay [4] (setting [8]) it was 95.6%. In addition, in assay [4] (H69AR cells + 2 uM doxorubicin), the differential viability (reversal) is 3.25% (inactive). Moreover, the inhibition in assay [5] is -4.16% (inactive); in assay [6], 0.5% (inactive).
Regarding `Cc1nc2ccccc2c(=O)n1NC(=O)Nc1ccccc1`, the viability in assay [1] is 111% (inactive); in assay [2] it was 95.1% (inactive); in assay [3], 107% (inactive); in assay [4] (setting [7]), 96%; in assay [4] (setting [8]) it was 107%. Further, the differential viability (reversal) in assay [4] (H69AR cells + 2 uM doxorubicin) is 10.6% (inactive). In addition, the figures for the inhibition in assay [5] and in assay [6] were -1.2% (inactive) and -1.82% (inactive), respectively.
As to `CCOC(=O)/C=C1\SCC(=O)N1Cc1nnc(-c2ccccc2Br)o1`, the viability in assay [1] is 107% (inactive); in assay [2], 97.5% (inactive); in assay [3] it was 91.3% (inactive); in assay [4] (setting [7]) it was 88.2%; in assay [4] (setting [8]), 91.3%. Besides, the differential viability (reversal) in assay [4] (H69AR cells + 2 uM doxorubicin) was 3.01% (inactive). Besides, the inhibition in assay [5] was -7.81% (inactive); in assay [6], 1.82% (inactive).
For `COC(=O)c1ccc2c(=O)n(NC(C)=O)c(=S)[nH]c2c1`, the viability is 93% (inactive) in assay [1]; 109% (inactive) in assay [2]; 93.7% (inactive) in assay [3]; 83% in assay [4] (setting [7]); 93.7% in assay [4] (setting [8]). Besides, in assay [4] (H69AR cells + 2 uM doxorubicin), the differential viability (reversal) was 10.7% (inactive). Further, the inhibition in assay [5] was -6.67% (inactive); in assay [6], 3.09% (inactive).
As to `CCOC(=O)C1C2C=CC3(CN(Cc4ccco4)C(=O)C13)O2` (centres undefined), the viability in assay [1] is 97% (inactive); in assay [2] it was 95.6% (inactive); in assay [3], 96.5% (inactive); in assay [4] (setting [7]) it was 89.7%; in assay [4] (setting [8]) it was 96.5%. Also, in assay [4] (H69AR cells + 2 uM doxorubicin), the differential viability (reversal) is 6.86% (inactive). Further, the inhibition in assay [5] is -6.99% (inactive); in assay [6], 1.45% (inactive).
